Screening results from PubChem BioAssay.
Rad51 HR inh: human RAD51 strand exchange inhibitors, primary screen, biochemical, fluorescence | hRad51 DNA strand exchange, fluorescence dequenching | inhibition, % at 10 µM | actives 0.085% (n = 200,000);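 active means inhibition above 40% at the single screening dose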
Target sequence (Q06609 whole entry, looked up): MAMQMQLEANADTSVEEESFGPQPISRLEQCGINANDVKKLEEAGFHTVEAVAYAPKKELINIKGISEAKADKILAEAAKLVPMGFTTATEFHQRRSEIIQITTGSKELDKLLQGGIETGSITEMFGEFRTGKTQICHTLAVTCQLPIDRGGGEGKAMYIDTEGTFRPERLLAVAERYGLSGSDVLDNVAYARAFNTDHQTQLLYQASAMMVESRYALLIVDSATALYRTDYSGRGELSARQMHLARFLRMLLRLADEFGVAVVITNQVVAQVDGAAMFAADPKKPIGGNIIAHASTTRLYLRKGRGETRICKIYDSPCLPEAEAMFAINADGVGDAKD
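Test system: preformed human Rad51 ssDNA filaments; also added: Donor/quencher-labelled 47-bp dsDNA substrate; doses: 10 µM final, single point; times: 37 °C 15-min filament assembly, 30-min compound preincubation, 15-min exchange; detection: FRET fluorescence dequenching, excitation 485 nm, emission 520 nm; read-out basis: Fluorescence-based percent inhibition, control- and blank-normalised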
STAT1 act: STAT1 signaling activators, primary screen, cell-based, HTS, luciferase reporter; activation (% of control), % at 5.5 µM; NIH 3T3 STAT1-luciferase reporter, IFN-gamma, luminescence; 100% = IFN-gamma alone, no compound; AID 932, 2007; actives 2.6% (n = 200,000);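 active means activation above the screen-wide mean activation plus 3 SD, cut at about 130% in these data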
FLuc inh counter: firefly luciferase enzyme inhibitors, primary screen, artefact control for luciferase-based inhibitor screens, biochemical, luminescence, ATPLite. Luciferin 4-monooxygenase (Photinus pyralis), P08659. inhibition, % at 10 µM. actives 1.5% (n = 200,000). 10 min;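 active means inhibition above about 50% when tested at 10 µM, limit read from the data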
NF-kB expr up: activators of NF-kB expression in neurons, primary screen, cell-based, HTS. human neuronal cells, NF-kB reporter expression; hits give high values. fold change at 12.5 µM. actives 1.6% (n = 190,000). AID 1239, 2008; in the data active means fold change above about 3.3
FLuc stim CS: FLuc activators, initial screening, artefact control for FLuc-dependent activation tests, biochemical, ATPlite luminescence; ATPlite luciferase biochemical, 10 min; 0 = ATP-free wells, 1 = DMSO control; Luciferin 4-monooxygenase (Photinus pyralis), P08659; 200,000 tested, under 10 active; activation factor at 10 µM; AID 1027, 2008;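 active means luciferase activation factor, scaled between plate controls, of at least 2 with compound at 10 µM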
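assay system = Luciferase/luciferin detection reagent, cell-free biochemical luciferase assay | also added = ATP substrate | times = 10 min post-reagent at room temperature | measured by = luminescence from luciferase reaction | measure = luciferase activation, seen as luminescence increase over controls | benchmarks = low control with PBS replacing ATP, high control enzyme plus ATP without compound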
APP 5'UTR act: activators of APP 5'UTR luciferase reporter, primary screen, SH-SY5Y cells; SH-SY5Y APP 5'UTR luciferase reporter, luminescence; zero percent = DMSO vehicle wells; activation, % at 2 µM; actives 1% (n = 190,000); AID 1276, 2008;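 active means activation above a set limit, based on mean plus 3 SD of controls, cut at about 140% in these data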
Of the large screens only hits and unclear results are named; the others gave an inactive call. Compounds with a hit are over-represented: about 3.9% of the library has one in this group of screens.

CCOCCn1c(CN2CCc3ccccc3C2)nc2c1c(=O)n(C)c(=O)n2C	none (no result: STAT1 act, FLuc inh counter, NF-kB expr up, FLuc stim CS, APP 5'UTR act)
N#Cc1c(/N=C/c2ccc(Br)s2)sc2c1CCC2	none (no result: Rad51 HR inh)
CCOC(=O)c1cccc(NC(=O)c2cccs2)c1	none
CCOc1ccc(NC(=O)CSc2nnc(-c3ccncc3)n2CC2CCCO2)cc1 (centres undefined)	none
C=C(C(=O)c1ccccc1)C(C)C(=C)C(=O)c1ccccc1	NF-kB expr up 8.52
COc1cccc2sc(Nc3nnc(-c4cccs4)o3)nc12	STAT1 act 139, FLuc inh counter 56
Cn1c(NNC(=O)C2CCCCC2)cc(=O)n(C)c1=O	none
CSc1nc2ccc(NC(=O)c3ccco3)cc2s1	STAT1 act 139.5, NF-kB expr up 4.03
Cc1noc(/C=C/c2nn(C)cc2Cl)c1[N+](=O)[O-]	none (no result: STAT1 act, FLuc inh counter, NF-kB expr up, FLuc stim CS, APP 5'UTR act)
CC(=O)Nc1c(O)nc(SCC(=O)Nc2nnc(SCc3ccccc3)s2)[nH]c1=O	none
Cc1cc(C)nc(SCc2nc3ncccn3c2Br)n1	none
C/C(O)=C(/C=Nc1ccccc1)C(=O)Nc1ccccc1	none
COc1ccc(OCCn2c(=O)sc3ccccc32)cc1	STAT1 act 136.9
COc1ccccc1NC(=O)c1ccc(-c2ccccc2[N+](=O)[O-])o1	STAT1 act 150
Clc1ccc(Nc2nc3cccnc3s2)cc1	STAT1 act 148.2, APP 5'UTR act 152.0
Cc1cc(C(=O)Cn2nnc3ccccc3c2=O)c(C)n1-c1ccccc1F	STAT1 act 129, FLuc inh counter 85, APP 5'UTR act 197
CN(C(=O)c1ccco1)c1nc2c(s1)CCCC2	STAT1 act 130.1, FLuc inh counter 77.3, NF-kB expr up 4.06, APP 5'UTR act 162.5
CN(C)c1ccc(N/C(N)=N/c2nc(C(F)(F)F)cc(C(F)(F)F)n2)cc1	none
Nc1nc2ccc(C(=O)Nc3ccccc3)cc2s1	STAT1 act 147.6
CCCNc1ncnc2c1cnn2-c1ccc(OC)cc1	STAT1 act 156, NF-kB expr up 5.9, APP 5'UTR act 193 (no result: Rad51 HR inh)
CCOC(=O)C1CC(C)=C(C)CC1C(=O)O (centres undefined)	none (no result: STAT1 act, FLuc inh counter, NF-kB expr up, FLuc stim CS, APP 5'UTR act)
CC(C)(C)n1ncc2c(=O)n(CC(=O)c3ccc(Cl)cc3)cnc21	STAT1 act 154
COc1cc(NC(=O)c2cc3ccccc3o2)c(OC)cc1Br	none
CCOC(=O)c1cnc2cc(-c3ccc(Cl)cc3)nn2c1N	none
C/C(CC(=O)NC(C)(C)C)=N\NC(=O)c1ccccc1N	STAT1 act 128.6
Cc1oc(-c2cccc(Br)c2)[n+]([O-])c1C	none
NC(=O)[C@@H]1CCCNc2c(I)cc([N+](=O)[O-])cc2C(=O)N[C@@H](CO)C(=O)NCC(=O)N1	none
CCN=c1scc(-c2ccc(F)cc2)n1/N=C/c1ccccn1	STAT1 act 138, NF-kB expr up 5
COC(=O)c1ccc([C@H](NC(=O)c2ccco2)[C@]2(C)C[C@H]2C2CCCCC2)cc1	none (no result: STAT1 act, FLuc inh counter, NF-kB expr up, FLuc stim CS, APP 5'UTR act)
COc1ccccc1-c1cc(C(=O)Nc2cccnc2)no1	STAT1 act 131.0, FLuc inh counter 62.1 (no result: Rad51 HR inh)
CCCSc1ccc2nc(-c3ccccc3)cn2c1	FLuc inh counter 95.4
COc1ccc(NC(=O)NCCC2=CCCCC2)cc1	STAT1 act 129
Cn1c(/N=C/c2ccc3c(c2)OCO3)nc2ccccc21	FLuc inh counter 91
CNC(=S)c1cc(C(C)(C)C)c(O)c(C(C)(C)C)c1	none (no result: STAT1 act, FLuc inh counter, NF-kB expr up, FLuc stim CS, APP 5'UTR act)
C=CCn1c(=O)/c(=C/c2ccc(F)cc2)s/c1=C(\C#N)c1nnc2n1CCCCC2	none
O=c1c2ccccc2nnn1COc1cccc(Cl)c1	STAT1 act 131
c1ccc2nc(-c3ccc(N4CCOCC4)cc3)ccc2c1	FLuc inh counter 88.3 (no result: APP 5'UTR act)
Cc1ccc(NC(=O)c2cncc(Br)c2)cc1S(=O)(=O)N(C)C	STAT1 act 135.7
COc1ccc(-c2csc(NC(=S)NC(=O)c3ccco3)n2)cc1	none
COc1ccc(C(=O)NCCSc2ccccc2)cc1OC	STAT1 act 134
O=C(COc1ccccc1)OC(C(=O)c1ccccc1)c1ccccc1 (centres undefined)	none
CC(=O)N1N=C(c2ccc(C)cc2)CC1c1ccc2c(c1)OCO2 (centres undefined)	none (no result: STAT1 act, FLuc inh counter, NF-kB expr up, FLuc stim CS, APP 5'UTR act)
CCOC(=O)c1cccnc1NC(=O)c1ccccc1	none
CCOc1ccc(NCC(=O)N/N=C/C=C/c2ccccc2)cc1	FLuc inh counter 56 (no result: Rad51 HR inh)
CC(=O)Nc1ccc(S(=O)(=O)NCCCN2CCN(Cc3ccccc3)CC2)cc1Cl	none (no result: STAT1 act, FLuc inh counter, NF-kB expr up, FLuc stim CS, APP 5'UTR act)
Cc1cc(C)c2cc3c(N)c(C(=O)N4CCOCC4)sc3nc2c1	STAT1 act 144 (no result: Rad51 HR inh)
Cc1cc(C(=O)COC(=O)c2ccc(O)cc2)c(C)n1-c1ccccc1F	APP 5'UTR act 185
CCOc1ccc(NC(=O)c2c(N)n(C)c(=O)[nH]c2=O)cc1	none (no result: STAT1 act, FLuc inh counter, NF-kB expr up, FLuc stim CS, APP 5'UTR act)
Cc1oc(CSCC2CCCO2)cc1C(=O)O (centres undefined)	STAT1 act 148
Cc1ccccc1NC(=O)Nc1ccccc1C(N)=O	none
C(=N\Nc1nc(Nc2ccccc2)nc(N2CCCCC2)n1)/c1ccco1	none
CC(C)(C)C(=O)c1sc(Nc2ccccc2)nc1N	STAT1 act 150, NF-kB expr up 3.8
CCCCS/C(N)=N/N=C/c1cc(C)ccc1O	none
CCCOc1ccc(OCCSc2ncccn2)cc1	STAT1 act 135.2, NF-kB expr up 4.24
COc1ccc(CCNCC(=O)Nc2ccccc2C(F)(F)F)cc1	none
O=C1OCC2OC(O)C(O)C(O)C2OC(=O)c2cc(O)c(O)c(O)c2-c2c(O)c(O)c3oc(=O)c4c(c(O)c(O)c5oc(=O)c2c3c54)-c2c1cc(O)c(O)c2O (centres undefined)	Rad51 HR inh 68 (no result: STAT1 act, FLuc inh counter, NF-kB expr up, FLuc stim CS, APP 5'UTR act)
CCN(CC)S(=O)(=O)c1cccc(N=Nc2c(O)c3ccccc3oc2=O)c1	none (no result: STAT1 act, FLuc inh counter, NF-kB expr up, FLuc stim CS, APP 5'UTR act)
COc1ccc(NC(=O)COC(=O)CCNS(=O)(=O)c2ccc(Cl)cc2)cc1	Rad51 HR inh 43 (no result: STAT1 act, FLuc inh counter, NF-kB expr up, FLuc stim CS, APP 5'UTR act)
O=C(O)c1sc2cc(C(F)(F)F)cnc2c1-c1cccs1	none
COc1cc(NC(=O)c2noc3c2CCC3)c(OC)cc1Cl	none
CCn1cc(C(=O)OCC(=O)c2cc(C)n(-c3ccccc3F)c2C)c(=O)c2ccc(C)nc21	none
c1ccc(CNc2nc3ccccc3[nH]2)cc1	FLuc inh counter 63.6
CCN(C(=O)Cn1cnc2cc([N+](=O)[O-])ccc2c1=O)C1CCS(=O)(=O)C1 (centres undefined)	none
